From ChEMBL document CHEMBL1136006, “New PET imaging agent for the serotonin transporter: [(18)F]ACF (2-[(2-amino-4-chloro-5-fluorophenyl)thio]-N,N-dimethyl-benzenmethanamine)” (J Med Chem, 2002)

Legend:
Rattus norvegicus [1] = assay: Effect of pretreatment with (+)-McN5652 with a dose of 2 mg/kg (i.v.) on specific binding of [18F]ACF in rat brain hippocampus; assay type: ADME, organism-based; parameters: dose 2 mg/kg, route intravenous; conditions: in vivo, iv
How it was run: (§1)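 Rats pretreated iv with drug (2 mg/kg) or saline 5 min before iv [18F]ACF (50 μCi). Sacrificed 1 h after tracer. Brain regions were dissected, weighed and counted, and % dose/g was calculated against a diluted initial dose. Drug-treated rats were compared with saline controls by ANOVA/Dunnett's test (p<0.05). Three rats per point, average ± SD.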

Rattus norvegicus [2] = assay: Effect of pretreatment with (+)-McN5652 with a dose of 2 mg/kg (i.v.) on specific binding of [18F]ACF in rat brain striatum; assay type: ADME, organism-based; parameters: dose 2 mg/kg, route intravenous; conditions: in vivo, iv; how it was run: as §1
Rattus norvegicus [3] = assay: Effect of pretreatment with methylphenidate with a dose of 2 mg/kg (i.v.) on specific binding of [18F]ACF in rat brain blood; assay type: ADME, organism-based; parameters: dose 2 mg/kg, route intravenous; conditions: in vivo, iv; how it was run: as §1
Rattus norvegicus [4] = species on record: Rattus norvegicus; assay: Organ distribution of [18F]ACF radiolabeled compound in rat kidney after 2 min; assay type: ADME, organism-based; conditions: in vivo
How it was run: (§2)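 Rats, three per time point, under ether anesthesia; 30 μCi tracer in 0.2 mL saline injected into femoral vein. Sacrificed by cardiac excision under ether at 2, 30, 60, 120 or 240 min. Organs removed, weighed and counted; % dose/organ calculated against counts of 1% of initial dose counted at the same time. Average of three rats ± SD.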

Rattus norvegicus [5] = species on record: Rattus norvegicus; assay: Organ distribution of [18F]ACF radiolabeled compound in rat kidney after 30 min; assay type: ADME, organism-based; conditions: in vivo, 0.5 h; how it was run: as §2
Rattus norvegicus [6] = species on record: Rattus norvegicus; assay: Regional brain distribution of [18F]-ACF radiolabeled compound in rat remainder (rest of brain) after 60 min; assay type: ADME, organism-based; conditions: in vivo, 1 h
How it was run: (§3)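 Rats (three per group) under ether anesthesia got 30 μCi tracer in 0.2 mL saline into the femoral vein and were killed by cardiac excision at the stated time. Cortex, striatum, hippocampus, cerebellum, hypothalamus and the rest of brain were dissected, weighed and gamma counted. %dose/g was taken against counts of a diluted initial dose. Regional ratios are each region's %dose/g over cerebellum's. Mean ± SD.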

Rattus norvegicus [7] = species on record: Rattus norvegicus; assay: Regional brain distribution of [18F]ACF radiolabeled compound in rat striatum after 30 min; assay type: ADME, organism-based; conditions: in vivo, 0.5 h
How it was run: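 Rats, three per group, under ether anaesthesia, given 30 μCi no-carrier-added tracer in 0.2 mL saline into the femoral vein. They were killed at the stated time by cardiac excision under ether. Striatum and other brain regions were dissected, weighed and counted. %dose/g was calculated against counts of 1% of the injected dose, as mean ± SD of three rats.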

Rattus norvegicus [8] = species on record: Rattus norvegicus; assay: Regional brain distribution of [18F]-ACF radiolabeled compound in rat hypothalamus after 120 min; assay type: ADME, organism-based; conditions: in vivo, 2 h; how it was run: as §3
Rattus norvegicus [9] = species on record: Rattus norvegicus; assay: Regional brain distribution of [18F]ACF radiolabeled compound in rat hypothalamus after 30 min; assay type: ADME, organism-based; conditions: in vivo, 0.5 h; how it was run: as §3
Rattus norvegicus [10] = species on record: Rattus norvegicus; assay: Organ distribution of [18F]ACF radiolabeled compound in rat liver after 240 min; assay type: ADME, organism-based; conditions: in vivo, 4 h; how it was run: as §2
Rattus norvegicus [11] = species on record: Rattus norvegicus; assay: Organ distribution of [18F]-ACF radiolabeled compound in rat liver after 60 min; assay type: ADME, organism-based; conditions: in vivo, 1 h
How it was run: (§4)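 Under ether anesthesia, 30 μCi no-carrier-added tracer in 0.2 mL saline injected into the femoral vein. Rats killed by cardiac excision at the stated time. Organs were removed, weighed and counted; % dose/organ was calculated against counts of a 1% initial-dose standard. Three rats per time, average ± SD.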

Rattus norvegicus [12] = species on record: Rattus norvegicus; assay: Organ distribution of [18F]-ACF radiolabeled compound in rat lung after 2 min; assay type: ADME, organism-based; conditions: in vivo; how it was run: as §4
Rattus norvegicus [13] = species on record: Rattus norvegicus; assay: Organ distribution of [18F]-ACF radiolabeled compound in rat lung after 60 min; assay type: ADME, organism-based; conditions: in vivo, 1 h; how it was run: as §4
Rattus norvegicus [14] = species on record: Rattus norvegicus; assay: Organ distribution of [18F]-ACF radiolabeled compound in rat muscle after 240 min; assay type: ADME, organism-based, Muscle tissue; conditions: in vivo, 4 h; how it was run: as §4
Rattus norvegicus [15] = species on record: Rattus norvegicus; assay: Organ distribution of [18F]-ACF radiolabeled compound in rat muscle after 30 min; assay type: ADME, organism-based, Muscle tissue; conditions: in vivo, 0.5 h; how it was run: as §4
Rattus norvegicus [16] = species on record: Rattus norvegicus; assay: Organ distribution of [18F]-ACF radiolabeled compound in rat skin after 240 min; assay type: ADME, organism-based; conditions: in vivo, 4 h; how it was run: as §4
Rattus norvegicus [17] = species on record: Rattus norvegicus; assay: Organ distribution of [18F]-ACF radiolabeled compound in rat spleen after 120 min; assay type: ADME, organism-based; conditions: in vivo, 2 h; how it was run: as §4
Rattus norvegicus [18] = species on record: Rattus norvegicus; assay: Organ distribution of [18F]-ACF radiolabeled compound in rat spleen after 30 min; assay type: ADME, organism-based; conditions: in vivo, 0.5 h; how it was run: as §4
Rattus norvegicus [19] = species on record: Rattus norvegicus; assay: Organ distribution of [18F]ACF radiolabeled compound in rat blood after 120 min; assay type: ADME, organism-based; conditions: in vivo, 2 h; how it was run: as §2
Rattus norvegicus [20] = species on record: Rattus norvegicus; assay: Organ distribution of [18F]ACF radiolabeled compound in rat bone after 120 min; assay type: ADME, organism-based, Bone element; conditions: in vivo, 2 h; how it was run: as §2
Rattus norvegicus [21] = species on record: Rattus norvegicus; assay: Regional brain distribution of [18F]ACF radiolabeled compound in rat hippocampus after 120 min; assay type: ADME, organism-based; conditions: in vivo, 2 h; how it was run: as §3
Rattus norvegicus [22] = species on record: Rattus norvegicus; assay: Regional brain distribution of [18F]ACF radiolabeled compound in rat hippocampus after 2 min; assay type: ADME, organism-based; conditions: in vivo; how it was run: as §3
Rattus norvegicus [23] = assay: Ratio of effect of pretreatment with methylphenidate with a dose of 2 mg/kg (i.v.) on specific binding of [18F]ACF in rat brain hippocampus to that of cerebellum; assay type: ADME, organism-based; parameters: dose 2 mg/kg, route intravenous; conditions: in vivo, iv
How it was run: (§5)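 Rats (three per point) pretreated iv with competing drug at 2 mg/kg or saline (control) 5 min before iv [18F]ACF (50 μCi). At 1 h post tracer, brain regions (cortex, striatum, hippocampus, cerebellum, hypothalamus, remainder) dissected, weighed, counted as % dose/g and expressed as ratio to cerebellum. Average ± SD; ANOVA with Dunnett's test vs saline controls, p < 0.05.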

Rattus norvegicus [24] = species on record: Rattus norvegicus; assay: Ratio of regional brain distribution of [18F]-ACF radiolabeled compound in rat cortex to that of cerebellum after 120 min; assay type: ADME, organism-based; conditions: in vivo, 2 h
How it was run: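 Rats, three per time point, given 30 μCi tracer in 0.2 mL saline into femoral vein under ether anesthesia; killed at 2, 30, 60, 120 or 240 min. Cortex, striatum, hippocampus, cerebellum, hypothalamus and rest of brain dissected, weighed, counted; % dose/g against diluted initial dose, then each region divided by cerebellum. Average of three rats ± SD.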

Rattus norvegicus [25] = assay: Ratio of effect of pretreatment with nisoxatine with a dose of 2 mg/kg (i.v.) on specific binding of [18F]ACF in rat brain cortex to that of cerebellum; assay type: ADME, organism-based; parameters: dose 2 mg/kg, route intravenous; conditions: in vivo, iv; how it was run: as §5
Rattus norvegicus [26] = assay: Ratio of effect of pretreatment with nisoxatine with a dose of 2 mg/kg (i.v.) on specific binding of [18F]-ACF in rat brain hippocampus to that of cerebellum; assay type: ADME, organism-based; parameters: dose 2 mg/kg, route intravenous; conditions: in vivo, iv; how it was run: as §5
Rattus norvegicus [27] = species on record: Rattus norvegicus; assay: Ratio of regional brain distribution of [18F]-ACF radiolabeled compound in rat hypothalamus to that of cerebellum after 60 min; assay type: ADME, organism-based; conditions: in vivo, 1 h; how it was run: as §3
Rattus norvegicus [28] = species on record: Rattus norvegicus; assay: Ratio of regional brain distribution of [18F]-ACF radiolabeled compound in rat remainder to that of cerebellum after 240 min; assay type: ADME, organism-based; conditions: in vivo, 4 h; how it was run: as §3
Rattus norvegicus [29] = species on record: Rattus norvegicus; assay: Ratio of regional brain distribution of [18F]ACF radiolabeled compound in rat striatum to that of cerebellum after 30 min; assay type: ADME, organism-based; conditions: in vivo, 0.5 h; how it was run: as §3
Rattus norvegicus [30] = species on record: Rattus norvegicus; assay: Ratio of regional brain distribution of [18F]ACF radiolabeled compound in rat hypothalamus to that of cerebellum after 120 min; assay type: ADME, organism-based; conditions: in vivo, 2 h; how it was run: as §3
Rattus norvegicus [31] = assay: Ratio of effect of pretreatment with (+)-McN5652 with a dose of 2 mg/kg (i.v.) on specific binding of [18F]ACF in rat brain striatum to that of cerebellum; assay type: ADME, organism-based; parameters: dose 2 mg/kg, route intravenous; conditions: in vivo, iv; how it was run: as §5
Rattus norvegicus [32] = assay: Ratio of effect of pretreatment with methylphenidate with a dose of 2 mg/kg (i.v.) on specific binding of [18F]ACF in rat brain cortex to that of cerebellum; assay type: ADME, organism-based; parameters: dose 2 mg/kg, route intravenous; conditions: in vivo, iv; how it was run: as §5
Rattus norvegicus [33] = species on record: Rattus norvegicus; assay: Regional brain distribution of [18F]ACF radiolabeled compound in rat cerebellum after 120 min; assay type: ADME, organism-based; conditions: in vivo, 2 h; how it was run: as §3
Rattus norvegicus [34] = species on record: Rattus norvegicus; assay: Ratio of regional brain distribution of [18F]ACF radiolabeled compound in rat striatum to that of cerebellum after 60 min; assay type: ADME, organism-based; conditions: in vivo, 1 h; how it was run: as §3

In the case of `CN(C)Cc1ccccc1Sc1cc(F)c(Cl)cc1N`, the Dose/g (Rattus norvegicus [1]) was 0.34%, the Dose/g (Rattus norvegicus [2]) was 0.25% and the Dose/g (Rattus norvegicus [3]) was 0.28%. The Dose/g (Rattus norvegicus [4]) was 6.97 % dose/organ, the Dose/g (Rattus norvegicus [5]) was 2.64 % dose/organ and the Dose/g (Rattus norvegicus [6]) was 0.39%. It also gave a Dose/g (Rattus norvegicus [7]) of 0.76%, a Dose/g (Rattus norvegicus [8]) of 0.17% and a Dose/g (Rattus norvegicus [9]) of 0.85%. For the same compound, the Dose/g (Rattus norvegicus [10]) was 3.55 % dose/organ, the Dose/g (Rattus norvegicus [11]) was 10.3 % dose/organ and the Dose/g (Rattus norvegicus [12]) was 14.9 % dose/organ. For the same compound, the Dose/g (Rattus norvegicus [13]) was 0.73 % dose/organ, the Dose/g (Rattus norvegicus [14]) was 2.08 % dose/organ and the Dose/g (Rattus norvegicus [15]) was 10.7 % dose/organ. It also gave a Dose/g (Rattus norvegicus [16]) of 1.53 % dose/organ, a Dose/g (Rattus norvegicus [17]) of 0.06 % dose/organ and a Dose/g (Rattus norvegicus [18]) of 0.29 % dose/organ. For the same compound, the Dose/g (Rattus norvegicus [19]) was 3.2 % dose/organ, the Dose/g (Rattus norvegicus [20]) was 0.28 % dose/organ and the Dose/g (Rattus norvegicus [21]) was 0.14%. The Dose/g (Rattus norvegicus [22]) was 1.6%, the Ratio (Rattus norvegicus [23]) was 2.5 and the Ratio (Rattus norvegicus [24]) was 1.77. It also gave a Ratio (Rattus norvegicus [25]) of 1.94, a Ratio (Rattus norvegicus [26]) of 2.44 and a Ratio (Rattus norvegicus [27]) of 3.53. It also gave a Ratio (Rattus norvegicus [28]) of 1.58, a Ratio (Rattus norvegicus [29]) of 2.06 and a Ratio (Rattus norvegicus [30]) of 3.23. For the same compound, the Ratio (Rattus norvegicus [31]) was 1.48, the Ratio (Rattus norvegicus [32]) was 2.02 and the Dose/g (Rattus norvegicus [33]) was 0.05%. It also gave a Ratio (Rattus norvegicus [34]) of 2.88.
